Laboratory results published in ChEMBL document CHEMBL1649236, “The structure of the dizinc subclass B2 metallo-beta-lactamase CphA reveals that the second inhibitory zinc ion binds in the histidine site” (Antimicrob Agents Chemother, 2009).

Key:
[1] = compound: O=C(Cc1cccs1)N[C@@H]1C(=O)N2C(C(=O)O)=C(/C=C/c3ccc([N+](=O)[O-])cc3[N+](=O)[O-])CS[C@H]12; assay: (§1) Activity of Aeromonas hydrophila metallo-betalactamase CphA expressed in Escherichia coli BL21(DE3) by spectrophotometric analysis in presence of < 0.4 uM zinc ions
Outline: (§2)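 Steady-state kinetics (kcat, Km, kcat/Km) at 30°C in 15 mM cacodylate pH 6.5, no added Zn2+ (free [Zn2+] < 0.4 µM), enzyme as the mono-zinc form (one Zn per molecule). Substrates imipenem, nitrocefin and CENTA. N233A mutant from E. coli BL21 (DE3) pLysS Star, purified to homogeneity, mass checked by ESI-MS. Standard errors below 10%.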

[2] = compound: C[C@@H](O)[C@H]1C(=O)N2C(C(=O)O)=C(SCCNC=N)C[C@H]12; assay: as §1; outline: as §2
[3] = compound: O=C(Cc1cccs1)N[C@@H]1C(=O)N2C(C(=O)O)=C(CSc3ccc([N+](=O)[O-])c(C(=O)O)c3)CS[C@H]12; assay: as §1; outline: as §2
[4] = compound: O=C(Cc1cccs1)N[C@@H]1C(=O)N2C(C(=O)O)=C(/C=C/c3ccc([N+](=O)[O-])cc3[N+](=O)[O-])CS[C@H]12; assay: (§3) Ratio of Kcat to Km for Aeromonas hydrophila metallo-betalactamase CphA expressed in Escherichia coli BL21(DE3) by spectrophotometric analysis in presence of < 0.4 uM zinc ions; outline: as §2
[5] = compound: C[C@@H](O)[C@H]1C(=O)N2C(C(=O)O)=C(SCCNC=N)C[C@H]12; assay: as §3; outline: as §2
[6] = compound: O=C(Cc1cccs1)N[C@@H]1C(=O)N2C(C(=O)O)=C(CSc3ccc([N+](=O)[O-])c(C(=O)O)c3)CS[C@H]12; assay: as §3; outline: as §2

B1: Metallo-beta-lactamase type 2 (Aeromonas hydrophila), P26918 (protein)
chain: MMKGWMKCGLAGAVVLMASFWGGSVRAAGMSLTQVSGPVYVVEDNYYVQENSMVYFGAKGVTVVGATWTPDTARELHKLIKRVSRKPVLEVINTNYHTDRAGGNAYWKSIGAKVVSTRQTRDLMKSDWAEIVAFTRKGLPEYPDLPLVLPNVVHDGDFTLQEGKVRAFYAGPAHTPDGIFVYFPDEQVLYGNCILKEKLGNLSFADVKAYPQTLERLKAMKLPIKTVIGGHDSPLHGPELIDHYEALIKAAPQS
In the case of B1, the Km [1] is reported as 1300 µM, the kcat [1] is reported as 0.008 s⁻¹ and the Km [2] is reported as 340 µM. The kcat [2] was 1200 s⁻¹, the Km [3] was “Not Active” and the kcat [3] was “Not Active”. The kcat/Km [4] was 6 M⁻¹ s⁻¹, the kcat/Km [5] was 3.5e+06 M⁻¹ s⁻¹ and the kcat/Km [6] was “Not Active”.
